Legend:
[1] = Tmax in Sprague-Dawley rat at 320 mg/kg, po by HPLC/MS/MS analysis; format: ADME, organism-based; design: dose 320 mg/kg, route oral; conditions: in vivo
Procedure, shortened: (§1)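 Sprague-Dawley rats (250 ± 5.0 g), n = 8/group, dosed iv via lateral tail vein at 16 mg/kg in 100% saline or by oral gavage at 320 mg/kg as suspension in 0.5% methylcellulose. Serial tail-vein blood into heparinized tubes at 30 min, 1, 2, 3, 4, 5, 6, 7 and 24 h. Plasma treated by acetonitrile protein precipitation, then HPLC/MS on C18 column, 40 °C.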

Rattus norvegicus [2] = test: Antineuropathic pain activity in po dosed Sprague-Dawley rat chronic constriction injury model assessed as inhibition of mechanical allodynia measured on day 15 relative to sham-treated control; format: functional
Procedure, shortened: (§2)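 Sprague-Dawley rats, sciatic nerve chronic constriction injury (four loose 4-0 silk ligatures, chloral hydrate anaesthesia); sham has nerve exposed without ligation. Model confirmed on day 14. Oral dosing in 0.5% methylcellulose, 10 mL/kg, twice daily on days 15–18. Read after first dose (day 15) and last dose (day 18). Von Frey withdrawal threshold and radiant-heat plantar withdrawal latency (30 s cutoff), each paw sampled four times and averaged; 10 rats/group.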

Rattus norvegicus [3] = test: Cmax in Sprague-Dawley rat at 16 mg/kg, iv by HPLC/MS/MS analysis; format: ADME, organism-based; design: dose 16 mg/kg, route intravenous; conditions: in vivo; procedure, shortened: as §1
Mus musculus [4] = test: Antinociceptive activity in ip dosed Kun Ming mouse pain model assessed as reduction in licking and biting time during phase-2 administered 15 mins prior to formalin challenge relative to vehicle-treated control; format: functional
Procedure, shortened: (§3)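 Kun Ming mice (20 ± 2.0 g), 10–12 per group, given vehicle (30% PEG 400) or drug ip at 10 mL/kg 15 min before intraplantar formalin. Time spent licking or biting the injected paw scored at 0–5 min (phase I) and 15–45 min (phase II). Effect (%) = (LTV − LTD)/LTV × 100.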

Mus musculus [5] = test: Antinociceptive activity in ip dosed Kun Ming mouse pain model assessed as reduction in licking and biting time during phase-1 administered 15 mins prior to formalin challenge relative to vehicle-treated control; format: functional; procedure, shortened: as §3
[6] = biological target: Cannabinoid receptor 1 (Homo sapiens) (UniProt P21554); test: Displacement of [3H]-CP-55940 from human CB1 receptor expressed in CHO cells at 1 uM after 90 mins by liquid scintillation counting analysis; format: cell-based
Cannabinoid receptor 1 (Homo sapiens), sequence (P21554 whole entry): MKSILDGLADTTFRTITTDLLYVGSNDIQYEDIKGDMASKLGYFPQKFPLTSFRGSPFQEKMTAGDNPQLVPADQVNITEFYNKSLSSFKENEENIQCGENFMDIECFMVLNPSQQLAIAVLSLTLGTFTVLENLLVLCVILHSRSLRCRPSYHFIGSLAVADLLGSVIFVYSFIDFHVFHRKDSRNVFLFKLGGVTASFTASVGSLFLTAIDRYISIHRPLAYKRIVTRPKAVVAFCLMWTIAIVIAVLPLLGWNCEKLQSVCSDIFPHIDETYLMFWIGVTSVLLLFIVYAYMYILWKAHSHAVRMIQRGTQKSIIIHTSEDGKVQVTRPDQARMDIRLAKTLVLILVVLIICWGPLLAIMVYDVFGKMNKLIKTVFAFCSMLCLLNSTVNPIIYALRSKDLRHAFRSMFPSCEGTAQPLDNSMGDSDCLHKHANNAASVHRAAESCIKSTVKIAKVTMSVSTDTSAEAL

Mus musculus [7] = test: Toxicity in Kun Ming mouse at 20 to 80 mg/kg, ip measured after 30 to 120 mins by rotarod test; format: organism-based; design: route intraperitoneal; conditions: in vivo
Procedure, shortened: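 Rotarod test in Kun Ming mice pretrained to stay 300 s at 10 rpm. Latency to fall from drum turning at 10 rpm measured 30, 60, 90 and 120 min after ip dosing; 8–10 mice per group.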

Rattus norvegicus [8] = test: Cmax in Sprague-Dawley rat at 320 mg/kg, po by HPLC/MS/MS analysis; format: ADME, organism-based; design: dose 320 mg/kg, route oral; conditions: in vivo; procedure, shortened: as §1
[9] = AUC (0 to 24 hrs) in Sprague-Dawley rat at 320 mg/kg, po by HPLC/MS/MS analysis; format: ADME, organism-based; design: time < 24 hr, dose 320 mg/kg, route oral; conditions: plasma; procedure, shortened: as §1
[10] = AUC (0 to 24 hrs) in Sprague-Dawley rat at 16 mg/kg, iv by HPLC/MS/MS analysis; conditions: plasma
[11] = biological target: T1, 5-hydroxytryptamine receptor 1A (Rattus norvegicus) (UniProt P19327); test: Displacement of [3H]-8-OH-DPAT from rat cerebral cortex 5-HT1A receptor at 1 uM after 30 mins by liquid scintillation counting analysis; format: tissue-based
T1 sequence (whole entry): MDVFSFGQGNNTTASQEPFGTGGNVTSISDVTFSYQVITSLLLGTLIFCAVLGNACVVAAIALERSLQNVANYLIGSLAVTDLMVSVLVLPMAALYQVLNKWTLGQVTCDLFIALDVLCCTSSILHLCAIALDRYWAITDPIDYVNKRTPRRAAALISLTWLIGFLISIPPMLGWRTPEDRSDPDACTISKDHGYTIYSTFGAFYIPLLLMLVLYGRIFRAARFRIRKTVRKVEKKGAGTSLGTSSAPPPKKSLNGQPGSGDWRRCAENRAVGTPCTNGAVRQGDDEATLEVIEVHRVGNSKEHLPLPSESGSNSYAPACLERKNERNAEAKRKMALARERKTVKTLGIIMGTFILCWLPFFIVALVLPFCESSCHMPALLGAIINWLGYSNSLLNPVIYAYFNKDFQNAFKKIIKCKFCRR

Mus musculus [12] = test: Antinociceptive activity in Kun Ming mouse pain model assessed as reduction in licking and biting time during phase-1 at 80 mg/kg, ip administered 15 mins prior to formalin challenge relative to vehicle-treated control; format: functional; conditions: route intraperitoneal; procedure, shortened: as §3
[13] = biological target: Adrenergic receptor alpha-2 (Rattus norvegicus) (UniProt P22086+P19328+P22909); test: Displacement of [3H]-rauwolscine from rat cerebral cortex adrenergic alpha-2 receptor at 1 uM after 60 mins by liquid scintillation counting analysis; format: tissue-based
[14] = biological target: Histamine H1 receptor (Cavia porcellus) (UniProt P31389); test: Displacement of [3H]-mepyramine from guinea pig cerebellum histamine H1 receptor at 1 uM after 60 mins by liquid scintillation counting analysis
Histamine H1 receptor (Cavia porcellus), sequence (P31389 whole entry): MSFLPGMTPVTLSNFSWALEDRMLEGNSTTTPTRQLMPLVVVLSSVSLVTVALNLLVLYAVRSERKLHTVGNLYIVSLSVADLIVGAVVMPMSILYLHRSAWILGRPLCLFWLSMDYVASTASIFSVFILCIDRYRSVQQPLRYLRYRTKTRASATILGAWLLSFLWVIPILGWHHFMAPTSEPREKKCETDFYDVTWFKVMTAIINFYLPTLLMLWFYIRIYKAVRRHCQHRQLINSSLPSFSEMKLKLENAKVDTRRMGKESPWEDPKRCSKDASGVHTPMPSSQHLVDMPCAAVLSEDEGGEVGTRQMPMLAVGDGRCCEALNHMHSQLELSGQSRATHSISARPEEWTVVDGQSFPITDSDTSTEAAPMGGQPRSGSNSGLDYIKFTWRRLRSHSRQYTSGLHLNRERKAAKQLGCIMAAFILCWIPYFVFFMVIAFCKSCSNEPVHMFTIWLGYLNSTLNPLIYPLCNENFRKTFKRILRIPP

Rattus norvegicus [15] = test: Antineuropathic pain activity in po dosed Sprague-Dawley rat chronic constriction injury model assessed as inhibition of thermal hypersensitivity measured on day 18 by repeated dose treatment assay relative to sham-treated control; format: functional; procedure, shortened: as §2
[16] = Acute toxicity in po dosed Kun Ming mouse after 24 hrs; format: organism-based; conditions: in vivo
[17] = Displacement of [3H]-DTG from sigma-2 receptor in Dunkin Hartley guinea pig brain membrane after 120 mins by liquid scintillation counting analysis in presence of (+)-SKF10047; design: species or system Cavia porcellus
[18] = AUC (0 to infinity) in Sprague-Dawley rat at 320 mg/kg, po by HPLC/MS/MS analysis; format: ADME, organism-based; design: dose 320 mg/kg, route oral, time infinity; conditions: plasma; procedure, shortened: as §1
[19] = Oral bioavailability in Sprague-Dawley rat at 320 mg/kg; format: ADME, organism-based; conditions: in vivo
[20] = biological target: Cannabinoid receptor 2 (Homo sapiens) (UniProt P34972); test: Displacement of [3H]-CP-55940 from human CB2 receptor expressed in HEK cells at 1 uM after 90 mins by liquid scintillation counting analysis; format: cell-based; conditions: HEK293
Cannabinoid receptor 2 (Homo sapiens), sequence (P34972 whole entry): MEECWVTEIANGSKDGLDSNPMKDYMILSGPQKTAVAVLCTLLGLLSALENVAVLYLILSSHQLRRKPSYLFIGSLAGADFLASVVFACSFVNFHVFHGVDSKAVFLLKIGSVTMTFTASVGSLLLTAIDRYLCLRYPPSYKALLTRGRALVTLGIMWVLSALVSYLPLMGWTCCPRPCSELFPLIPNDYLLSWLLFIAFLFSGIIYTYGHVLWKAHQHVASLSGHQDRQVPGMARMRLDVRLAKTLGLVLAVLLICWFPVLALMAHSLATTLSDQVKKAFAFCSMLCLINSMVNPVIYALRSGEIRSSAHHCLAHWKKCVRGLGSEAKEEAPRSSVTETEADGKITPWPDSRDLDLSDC

[21] = biological target: Adrenergic receptor alpha-1 (Rattus norvegicus) (UniProt P15823+P23944+P43140); test: Displacement of [3H]-prazosin from rat cerebral cortex adrenergic alpha-1 receptor at 1 uM after 60 mins by liquid scintillation counting analysis; format: tissue-based
[22] = Half life in Sprague-Dawley rat at 16 mg/kg, iv by HPLC/MS/MS analysis; conditions: in vivo
[23] = biological target: Sodium-dependent serotonin transporter (Rattus norvegicus) (UniProt P31652); test: Displacement of [3H]-paroxetine from rat cerebral cortex serotonin HT transporter at 1 uM after 10 mins by liquid scintillation counting analysis; format: tissue-based
Sodium-dependent serotonin transporter (Rattus norvegicus), sequence (P31652 whole entry): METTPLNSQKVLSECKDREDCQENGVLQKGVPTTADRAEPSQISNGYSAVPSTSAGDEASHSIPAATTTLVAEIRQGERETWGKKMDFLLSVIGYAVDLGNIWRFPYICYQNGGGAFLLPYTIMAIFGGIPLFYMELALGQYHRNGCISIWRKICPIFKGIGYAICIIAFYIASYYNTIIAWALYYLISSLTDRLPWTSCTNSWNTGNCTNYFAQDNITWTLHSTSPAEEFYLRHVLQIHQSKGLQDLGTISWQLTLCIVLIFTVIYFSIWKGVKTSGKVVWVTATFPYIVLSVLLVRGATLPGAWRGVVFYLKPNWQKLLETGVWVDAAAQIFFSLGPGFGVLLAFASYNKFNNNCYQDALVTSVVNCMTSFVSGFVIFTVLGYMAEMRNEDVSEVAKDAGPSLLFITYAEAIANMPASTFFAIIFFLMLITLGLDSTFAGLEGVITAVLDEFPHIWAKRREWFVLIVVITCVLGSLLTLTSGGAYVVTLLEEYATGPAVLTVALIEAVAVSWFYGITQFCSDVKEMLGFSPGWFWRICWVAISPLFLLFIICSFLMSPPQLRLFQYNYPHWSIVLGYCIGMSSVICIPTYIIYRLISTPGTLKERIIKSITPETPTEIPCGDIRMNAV

[24] = AUC (0 to infinity) in Sprague-Dawley rat at 16 mg/kg, iv by HPLC/MS/MS analysis; conditions: plasma
[25] = biological target: 5-hydroxytryptamine receptor 2A (Rattus norvegicus) (UniProt P14842); test: Displacement of [3H]-ketanserin from rat cerebral cortex 5-HT2A receptor at 1 uM after 15 mins by liquid scintillation counting analysis; format: tissue-based
5-hydroxytryptamine receptor 2A (Rattus norvegicus), sequence (P14842 whole entry): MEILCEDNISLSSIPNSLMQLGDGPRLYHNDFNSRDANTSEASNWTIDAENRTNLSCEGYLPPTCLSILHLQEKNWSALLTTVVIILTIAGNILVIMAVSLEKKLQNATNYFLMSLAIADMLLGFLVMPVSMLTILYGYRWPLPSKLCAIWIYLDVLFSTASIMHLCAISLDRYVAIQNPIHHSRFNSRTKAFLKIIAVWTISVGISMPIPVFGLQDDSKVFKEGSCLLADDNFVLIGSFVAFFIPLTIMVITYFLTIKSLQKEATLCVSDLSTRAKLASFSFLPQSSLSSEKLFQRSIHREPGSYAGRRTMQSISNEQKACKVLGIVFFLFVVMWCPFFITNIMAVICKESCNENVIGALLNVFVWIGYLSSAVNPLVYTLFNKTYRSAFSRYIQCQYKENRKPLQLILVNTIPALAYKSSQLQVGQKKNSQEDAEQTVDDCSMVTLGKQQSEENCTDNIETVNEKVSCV

Compound: Cc1nc(-c2ccc(Cl)cc2)nc(OCCCN2CCCCC2)c1Cl
- Tmax [1]: 0.5 h
- inhibition (Rattus norvegicus [2]): Dose-dependent effect
- ED50 (Rattus norvegicus [2]; 360 h): 58.2 mg/kg
- Cmax (Rattus norvegicus [3]): 7260 ng/mL
- Activity (Mus musculus [4]): Dose-dependent effect
- ED50 (Mus musculus [4]): 42.1 mg/kg
- Activity (Mus musculus [5]): Dose-dependent effect
- ED50 (Mus musculus [5]): 48.4 mg/kg
- inhibition [6]: < 50%
- Activity (Mus musculus [7]): Non-toxic
- Cmax (Rattus norvegicus [8]): 17400 ng/mL
- AUC(0-t) at 24 h [9]: 54700 ng·h/mL
- AUC(0-t) at 24 h [10]: 3300 ng·h/mL
- inhibition [11]: < 50%
- Time (Mus musculus [12]): 12.65 s
- inhibition [13]: < 50%
- inhibition [14]: < 50%
- inhibition (Rattus norvegicus [15]): Dose-dependent effect
- ED50 (Rattus norvegicus [15]; 432 h): 50.2 mg/kg
- LD50 at 24 h [16]: > 2000 mg/kg
- Ki [17]: 1.43 µM
- AUC(0-inf) [18]: 55400 ng·h/mL
- bioavailability [19]: 75.1%
- inhibition [20]: < 50%
- inhibition [21]: < 50%
- half-life [22]: 10.6 h
- inhibition [23]: < 50%
- AUC(0-inf) [24]: 3690 ng·h/mL
- inhibition [25]: < 50%
